What all share (assay type): functional
One assay relates to Enterobacter. In words: Antibacterial activity against Enterobacter spp. assessed as inhibition of microbial growth incubated for 18 to 22 hrs by broth microdilution method. An outline of the steps: (§1)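 Broth microdilution in Mueller-Hinton II broth following NCCLS recommendations; compounds dissolved in DMSO.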
Background: Broth dilution looks for growth in wells or tubes with falling amounts of substance.

For the next assay, the system named is Enterococcus faecalis. The experiment in a line: Antibacterial activity against Streptococcus faecalis assessed as inhibition of microbial growth incubated for 18 to 22 hrs by broth microdilution method. An outline of the steps: as §1
A further assay relates to Staphylococcus aureus. The experiment in a line: Antibacterial activity against Staphylococcus aureus assessed as inhibition of microbial growth incubated for 18 to 22 hrs by broth microdilution method. An outline of the steps: as §1
In another assay the test system is Pichia kudriavzevii. In words: Antifungal activity against Candida krusei clinical isolates assessed as inhibition of microbial growth incubated for 24 hrs by broth microdilution method. An outline of the steps: (§2)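 Twenty-two clinical Candida isolates (8 C. albicans, 4 C. glabrata, 3 C. tropicalis, 3 C. krusei, 2 C. parapsilosis, 2 C. sake) were identified by colony morphology and biochemistry and subcultured at 35 °C for purity. Compounds were dissolved in DMSO and tested by broth microdilution in Sabouraud dextrose broth per NCCLS/CLSI/EUCAST guidance. Values are geometric mean MIC per species (µg/mL).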

The test system of the next assay is Staphylococcus warneri. The experiment in a line: Antibacterial activity against Staphylococcus warneri assessed as inhibition of microbial growth incubated for 18 to 22 hrs by broth microdilution method. An outline of the steps: as §1
In another assay the test system is Proteus mirabilis. The experiment in a line: Antibacterial activity against Proteus mirabilis assessed as inhibition of microbial growth incubated for 18 to 22 hrs by broth microdilution method. In short, it runs like this:
as §1

In another assay the test system is [Candida] sake. In words: Antifungal activity against Candida sake clinical isolates assessed as inhibition of microbial growth incubated for 24 hrs by broth microdilution method. The following applies: Fermentozyma sake. An outline of the steps:
as §2

The next assay has as its system Escherichia coli. The experiment in a line: Antibacterial activity against Escherichia coli assessed as inhibition of microbial growth incubated for 18 to 22 hrs by broth microdilution method. In short, it runs like this:
as §1

Another assay concerns Candida tropicalis. In words: Antifungal activity against Candida tropicalis clinical isolates assessed as inhibition of microbial growth incubated for 24 hrs by broth microdilution method. In short, it runs like this: as §2
The test system of another assay is Klebsiella oxytoca. The experiment in a line: Antibacterial activity against Klebsiella oxytoca assessed as inhibition of microbial growth incubated for 18 to 22 hrs by broth microdilution method. In short, it runs like this:
as §1

In a further assay the test system is Nakaseomyces glabratus. The experiment in a line: Antifungal activity against Candida glabrata clinical isolates assessed as inhibition of microbial growth incubated for 24 hrs by broth microdilution method. An outline of the steps:
as §2

A further assay relates to Candida parapsilosis. The experiment in a line: Antifungal activity against Candida parapsilosis clinical isolates assessed as inhibition of microbial growth incubated for 24 hrs by broth microdilution method. As to conditions: Lodderomyces parapsilosis. In short, it runs like this:
as §2

The next assay deals with Candida albicans. The experiment in a line: Antifungal activity against Candida albicans clinical isolates assessed as inhibition of microbial growth incubated for 24 hrs by broth microdilution method. An outline of the steps:
as §2

In general, MIC refers to the least concentration at which growth counts as inhibited.

For `CC1CCC/C1=N/N=C1/SCC(=O)N1Cc1ccccc1` (stereo unspecified), the MIC was not below 256 µg/mL with Enterobacter; not below 256 µg/mL in the assay on Enterococcus faecalis; not below 256 µg/mL with Staphylococcus aureus; 4 µg/mL in the assay on Pichia kudriavzevii; not below 256 µg/mL in the assay with Staphylococcus warneri; not below 256 µg/mL in the assay on Proteus mirabilis. Further, the minimal inhibitory concentration (MIC) in assay [Candida] sake is 4 µg/mL; in the assay with Escherichia coli it was not below 256 µg/mL; in the assay on Candida tropicalis, 8 µg/mL; with Klebsiella oxytoca, not below 256 µg/mL; in the assay on Nakaseomyces glabratus, 8 µg/mL; in the assay with Candida parapsilosis it was 4 µg/mL. In addition, the MIC in the assay with Candida albicans is 8 µg/mL.

Take `O=C1CS/C(=N/N=C\c2c[nH]c3ccccc23)N1Cc1ccccc1`: the MIC is not below 256 µg/mL with Enterobacter; not below 256 µg/mL with Enterococcus faecalis; not below 256 µg/mL with Staphylococcus aureus; 2 µg/mL in the assay with Pichia kudriavzevii; not below 256 µg/mL in the assay with Staphylococcus warneri; not below 256 µg/mL with Proteus mirabilis. The MIC in assay [Candida] sake is 16 µg/mL; in the assay on Escherichia coli, not below 256 µg/mL; in the assay with Candida tropicalis, 256 µg/mL; with Klebsiella oxytoca it was not below 256 µg/mL; in the assay with Nakaseomyces glabratus, 16 µg/mL; in the assay on Candida parapsilosis it was 16 µg/mL. Also, the minimum inhibitory concentration (MIC) in the assay with Candida albicans worked out at 256 µg/mL.

Consider `C/C(=N/N=C1/SCC(=O)N1Cc1ccccc1)c1ccc2ccccc2c1`, for which the minimal inhibitory concentration (MIC) with Enterobacter was not below 256 µg/mL; with Enterococcus faecalis, not below 256 µg/mL; in the assay on Staphylococcus aureus, not below 256 µg/mL; with Pichia kudriavzevii it was 16 µg/mL; in the assay on Staphylococcus warneri, not below 256 µg/mL; with Proteus mirabilis, not below 256 µg/mL. Moreover, the MIC is 16 µg/mL in [Candida] sake; not below 256 µg/mL in the assay with Escherichia coli; 256 µg/mL with Candida tropicalis; not below 256 µg/mL with Klebsiella oxytoca; 16 µg/mL with Nakaseomyces glabratus; 16 µg/mL in the assay on Candida parapsilosis. For the same molecule, the MIC in the assay with Candida albicans came out at 8 µg/mL.

Regarding `CCCC/C(CC)=N\N=C1\SCC(=O)N1Cc1ccccc1`, the MIC with Enterobacter is not below 256 µg/mL; with Enterococcus faecalis, not below 256 µg/mL; in the assay on Staphylococcus aureus, not below 256 µg/mL; in the assay with Pichia kudriavzevii it was 4 µg/mL; in the assay with Staphylococcus warneri, not below 256 µg/mL; in the assay on Proteus mirabilis, not below 256 µg/mL. Further, the MIC in assay [Candida] sake is 4 µg/mL; in the assay with Escherichia coli, not below 256 µg/mL; with Candida tropicalis, 16 µg/mL; in the assay with Klebsiella oxytoca, not below 256 µg/mL; with Nakaseomyces glabratus, 32 µg/mL; with Candida parapsilosis, 8 µg/mL. The MIC in the assay with Candida albicans stood at 128 µg/mL.

For the molecule `CC1=C(/C=N\N=C2\SCC(=O)N2Cc2ccccc2)C(C)(C)CC=C1`, the MIC is not below 256 µg/mL with Enterobacter; not below 256 µg/mL in the assay with Enterococcus faecalis; not below 256 µg/mL with Staphylococcus aureus; 4 µg/mL in the assay with Pichia kudriavzevii; not below 256 µg/mL in the assay on Staphylococcus warneri; not below 256 µg/mL in the assay with Proteus mirabilis. Moreover, the MIC is 2 µg/mL in assay [Candida] sake; not below 256 µg/mL with Escherichia coli; 2 µg/mL in the assay with Candida tropicalis; not below 256 µg/mL in the assay with Klebsiella oxytoca; 4 µg/mL in the assay on Nakaseomyces glabratus; 4 µg/mL with Candida parapsilosis. For the same molecule, in the assay on Candida albicans, the MIC turned out to be 4 µg/mL.

Regarding `O=C1CS/C(=N/N=C\c2cccnc2)N1Cc1ccccc1`, the MIC with Enterobacter was not below 256 µg/mL; in the assay with Enterococcus faecalis, not below 256 µg/mL; in the assay with Staphylococcus aureus, not below 256 µg/mL; with Pichia kudriavzevii it was 256 µg/mL; in the assay on Staphylococcus warneri it was not below 256 µg/mL; in the assay on Proteus mirabilis, not below 256 µg/mL. Besides, the MIC was 256 µg/mL in assay [Candida] sake; not below 256 µg/mL in the assay on Escherichia coli; 256 µg/mL in the assay on Candida tropicalis; not below 256 µg/mL in the assay on Klebsiella oxytoca; 256 µg/mL in the assay with Nakaseomyces glabratus; 256 µg/mL in the assay with Candida parapsilosis. In addition, the MIC in the assay on Candida albicans was 256 µg/mL.

In the case of `C/C(=N/N=C1/SCC(=O)N1Cc1ccccc1)c1cccs1`, the MIC in the assay with Enterobacter was not below 256 µg/mL; with Enterococcus faecalis it was not below 256 µg/mL; in the assay with Staphylococcus aureus it was not below 256 µg/mL; in the assay on Pichia kudriavzevii, 4 µg/mL; with Staphylococcus warneri it was not below 256 µg/mL; in the assay on Proteus mirabilis, not below 256 µg/mL. The minimum inhibitory concentration (MIC) was 8 µg/mL in [Candida] sake; not below 256 µg/mL in the assay on Escherichia coli; 16 µg/mL in the assay on Candida tropicalis; not below 256 µg/mL in the assay on Klebsiella oxytoca; 4 µg/mL in the assay on Nakaseomyces glabratus; 8 µg/mL in the assay with Candida parapsilosis. For the same molecule, the MIC in the assay with Candida albicans amounted to 2 µg/mL.

The values above are taken from ChEMBL document CHEMBL4190362, “Synthesis, biological evaluation and quantitative structure-active relationships of 1,3-thiazolidin-4-one derivatives. A promising chemical scaffold endowed with high antifungal potency and low cytotoxicity” (Eur J Med Chem, 2017).
